Laboratory results from paper PMC8263925 (The Journal of General Physiology, 2021).
Where a chain is given by its changes, count along the chain named.

Experiments:
Format in all cases: cell-based
Hv1 R208K = target: T1, Hv1 R208K (Homo sapiens, UniProt Q96D96, R208K); assay: Inside-out patch time course of inhibition, mutant channel; details: 50 µM; fast component not resolved from slow component
T1 sequence (Q96D96 1-273 R208K): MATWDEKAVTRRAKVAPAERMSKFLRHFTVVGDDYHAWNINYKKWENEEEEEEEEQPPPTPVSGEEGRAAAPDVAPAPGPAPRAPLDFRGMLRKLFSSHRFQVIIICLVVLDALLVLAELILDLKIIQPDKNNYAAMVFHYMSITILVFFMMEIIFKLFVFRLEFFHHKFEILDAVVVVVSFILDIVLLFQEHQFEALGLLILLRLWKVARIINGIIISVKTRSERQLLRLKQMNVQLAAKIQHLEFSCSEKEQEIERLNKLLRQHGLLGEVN
Method in brief: (§1)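 Xenopus oocytes injected with mutant-channel mRNA 1–3 d earlier, kept at 18°C in ND96. Inside-out patches at 22 ± 1°C in symmetric Mes/TEA solutions, pH 6.0. Held at −40 mV and pulsed to +120 mV at relative depolarization time 0.2 (3 s/15 s). 50 µM perfused into bath. End-pulse current leak- and rundown-corrected. Decay fitted double-exponentially (τfast, τslow, cfast, cslow); washout recovery single-exponentially (τoff).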

Hv1 K157Q = target: T2, Hv1 K157Q (Homo sapiens, UniProt Q96D96, K157Q); assay: as above; details: 50 µM
T2 sequence (Q96D96 1-273 K157Q): T1 sequence (Q96D96 1-273 R208K) with K157Q, K208R
Method in brief: as §1

Hv1 F150A = target: T3, Hv1 F150A (Homo sapiens, UniProt Q96D96, F150A); assay: Inside-out patch time course of inhibition, mutant channel; details: 0.1 µM, SEM, n = 5
T3 sequence (Q96D96 1-273 F150A): T1 sequence (Q96D96 1-273 R208K) with F150A, K208R

Hv1 WT = target: T4, Hv1 WT (Homo sapiens, UniProt Q96D96)
T4 sequence (Q96D96 1-273): T1 sequence (Q96D96 1-273 R208K) with K208R
Method in brief: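 WT channel in inside-out oocyte patches, symmetric pH 6.0, 22 ± 1°C. Holding −40 mV, depolarization to +120 mV; relative depolarization time td/(tr + td) of 0.1, 0.2, 0.3 or 0.5. 50 µM perfused into bath, then washed out. End-pulse current normalized. Decay fitted double-exponentially (τfast, τslow, weights, c∞); recovery fitted single-exponentially. n = 7, 7, 5, 8 per RDT; SEM.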

Hv1 W207Y = target: T5, Hv1 W207Y (Homo sapiens, UniProt Q96D96, W207Y); assay: Inside-out patch time course of inhibition, mutant channel; details: 50 µM
T5 sequence (Q96D96 1-273 W207Y): T1 sequence (Q96D96 1-273 R208K) with W207Y, K208R
Method in brief: as §1

monomeric Hv1 = target: T6, monomeric Hv1 (Homo sapiens, UniProt Q96D96); assay: Inside-out patch time course of inhibition, monomeric Hv1 chimera; details: 50 µM
T6 sequence (Q96D96 97-227 limits assumed): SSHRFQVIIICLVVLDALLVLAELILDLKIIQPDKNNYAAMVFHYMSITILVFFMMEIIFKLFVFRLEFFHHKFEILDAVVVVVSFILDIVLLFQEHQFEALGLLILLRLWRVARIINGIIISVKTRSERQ

Hv1 D112E = target: T7, Hv1 D112E (Homo sapiens, UniProt Q96D96, D112E); assay: Inside-out patch time course of inhibition, mutant channel; details: 50 µM, RDT 0.1
T7 sequence (Q96D96 1-273 D112E): T1 sequence (Q96D96 1-273 R208K) with D112E, K208R
Method in brief: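 Mutant channel expressed in oocytes. Inside-out patches, pH 6.0 both sides, 22 ± 1°C. Holding −40 mV, depolarizations to +120 mV at relative depolarization time 0.1 (2 s/20 s) to follow slow kinetics, with matched WT comparison. 50 µM perfused into bath. Isochronal end-pulse current, leak- and rundown-corrected. Decay fitted with a double-exponential function for fast and slow components.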

[1] = 50 μM, double-exponential fit, RDT 0.1-0.5

- extent of inhibition compared with WT (Hv1 R208K): slightly increased
- reduction of the extent of inhibition vs WT (Hv1 K157Q): 46%
- τslow (Hv1 K157Q): > 200 s
- ratio between the peak current and the current at the end of the depolarization step in the presence of the inhibitor (Hv1 F150A): 2.5 ± 0.5
- relative contribution of the slow component, cslow / (cfast + cslow) (Hv1 WT; 50 μM, RDT = 0.2): 0.51
- τfast, time constant of fast component of inhibition (Hv1 WT; [1]): < 5 s
- τslow, time constant of slow component of inhibition (Hv1 WT; [1]): > 40 s
- τslow, RDTon = 0.1/τslow, RDTon = 0.5 (Hv1 WT; 50 μM, experimental): 1.15 ± 0.20
- τoff, recovery from inhibition (Hv1 WT; after 50 µM, RDT = 0.2): 94 ± 7 s
- τoff, time constant of recovery from inhibition (Hv1 WT; after 50 μM, single-exponential fit, RDT 0.1-0.5): ≥ 80 s
- reduction of the extent of inhibition vs WT (Hv1 W207Y): 38%
- τslow (Hv1 W207Y): > 200 s
- extent of inhibition compared with WT (monomeric Hv1): not reduced
- fast component of the inhibition process (Hv1 D112E): eliminated
- slow component of the inhibition process (Hv1 D112E): unaffected
SMILES: Cc1[nH]c(N)nc1CCC(=O)c1cc(F)cc(F)c1 [HIF, 3-(2-amino-5-methyl-1H-imidazol-4-yl)-1-(3,5-difluorophenyl)propan-1-one]
